The list is not random: actives were taken first. Their share in the collection is about 3.7%.
KCNQ1 act: potentiators or activators of human KCNQ1 potassium channel. P51787. CHO-K1 KCNQ1, thallium flux FluxOR fluorescence; hits give high values. B-score at 10 µM. actives 0.35% (n = 310,000). AID 2648;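 active = fluorescence ratio B-score, a plate-corrected score, at least three library SD, with initial intensity B-score within 5 SD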
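assay system = KCNQ1-transfected CHO-K1 cells | medium = assay buffer with matched DMSO | probe or stimulus = depolarizing K+/Tl+ stimulus, K2SO4 and Tl2SO4 each 12.5 mM in 5x stock | dosing = single dose | incubation = dye 90 min, compound 20 min, room temperature | detection = kinetic FluxOR fluorescence, 10 s baseline plus 110 s post-stimulus | evaluation = ratio B score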
hERG protect: shields human hERG channel from block by proarrhythmic agents. Q12809. CHO-hERG, FluxOR thallium flux, dofetilide IC70 present. activation (rescue from dofetilide block), less the hit threshold, % at 10 µM. actives 0.51% (n = 310,000). AID 1511;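 active = activation above the mean of controls blocked by dofetilide plus 5 SD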;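 also: thallium influx through hERG after potassium depolarization seen as dye fluorescence rise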
Kir21 inh: inhibitors of mouse Kir2.1 inward-rectifier potassium channel; HEK293-Kir2.1, FluxOR thallium flux fluorescence; hits give low values; B-score at 10 µM; actives 0.85% (n = 310,000); AID 1672;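 active = fluorescence ratio B-score at or below minus 3 SD of library scores, with starting-brightness B-score within 2 SD, cut at about -4.2 in these data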;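 also: channel flux triggered by added potassium and thallium sulfate stimulus; B-score of peak minus minimum fluorescence over baseline after thallium stimulus; more negative B-score means stronger Kir2.1 block with less thallium influx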
Target sequence (P35561 whole entry, looked up): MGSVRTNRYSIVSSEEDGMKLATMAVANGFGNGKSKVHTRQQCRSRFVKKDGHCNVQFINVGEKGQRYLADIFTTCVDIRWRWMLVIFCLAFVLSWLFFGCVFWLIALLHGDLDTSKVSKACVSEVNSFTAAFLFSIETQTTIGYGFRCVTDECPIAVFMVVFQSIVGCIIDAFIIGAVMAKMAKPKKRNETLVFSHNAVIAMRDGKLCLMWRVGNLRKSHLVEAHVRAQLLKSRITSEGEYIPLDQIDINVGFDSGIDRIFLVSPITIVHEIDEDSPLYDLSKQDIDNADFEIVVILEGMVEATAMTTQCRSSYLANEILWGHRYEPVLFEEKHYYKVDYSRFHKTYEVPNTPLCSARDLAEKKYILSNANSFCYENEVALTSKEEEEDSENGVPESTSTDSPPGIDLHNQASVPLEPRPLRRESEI
KCNQ1 inh: blocks the human KCNQ1 potassium channel | P51787 | CHO-K1 KCNQ1, FluxOR thallium flux fluorescence; hits give high values | B-score at 10 µM | actives 1.3% (n = 310,000) | AID 2642;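 active = compounds whose thallium flux B-score, printed positive for inhibition, exceeds three library SD while starting fluorescence stays within three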;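 also: channel opened by potassium depolarization with thallium stimulus after 20 min compound exposure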
KCNK9 block: inhibitors of human KCNK9 two-pore domain potassium channel; Q9NPC2; HEK293 KCNK9, FluxOR thallium flux fluorescence; hits give low values; B-score at 10 µM; actives 1.2% (n = 310,000); AID 488922;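 active = ratio B-score over 3 SD below the library mean, with starting fluorescence within 5 SD of its mean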;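 also: negative B-score means less thallium flux so channel inhibition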
KCNK3 block: human KCNK3 channel inhibition, primary screen; CHO-KCNK3 thallium flux, FluxOR fluorescence; hits give low values; B-score at 10 µM; actives 0.84% (n = 340,000); AID 602410;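 active = B-score under library mean minus 4 SD, starting fluorescence ratio at most library mean plus 5 SD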;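 also: more negative B-score means stronger inhibition of thallium flux through KCNK3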
* marks the source's active call; other numbers are inactive results.

`COC(=O)c1c(C)oc(C)c1S(=O)(=O)NCc1ccc(Cl)cc1Cl` gave KCNQ1 act inactive, hERG protect -4, Kir21 inh -5.1*, KCNQ1 inh inactive, KCNK9 block -7.5* and KCNK3 block inactive.
For c1ccc(OCc2noc(CN3CC[C@@H]4CCCC[C@H]4C3)n2)cc1 the results were KCNQ1 act inactive, hERG protect -10, Kir21 inh 1.6, KCNQ1 inh inactive, KCNK9 block inactive and KCNK3 block inactive.
For CSc1ccc(CN2CCC(N3CC(C)OC(C)C3)CC2)cc1 (centres undefined) the results were KCNQ1 act inactive, hERG protect -7, Kir21 inh 0.33, KCNQ1 inh inactive, KCNK9 block inactive and KCNK3 block inactive.
For C=CCn1c(=S)[nH]c2ccc(Br)cc2c1=O the results were KCNQ1 act 19*, hERG protect 10*, Kir21 inh 0.02, KCNQ1 inh inactive, KCNK9 block inactive and KCNK3 block inactive.
For CN(C)CCNC(=O)/C(=C/c1ccc(-c2cccc(Cl)c2)o1)NC(=O)c1ccccc1 the results were KCNQ1 act inactive, hERG protect -19, Kir21 inh -4.6*, KCNQ1 inh inactive, KCNK9 block inactive and KCNK3 block inactive.
Screening CC(NC(=O)NC1CCCCC1)C(c1cccs1)N1CCN(Cc2ccccc2)CC1 (centres undefined) returned KCNQ1 act inactive, hERG protect -10, Kir21 inh 0.8, KCNQ1 inh inactive, KCNK9 block inactive and KCNK3 block inactive.
Screening COc1ccc(NC(=O)CN(c2ccccc2F)S(=O)(=O)c2ccc(C)cc2)c(OC)c1 returned KCNQ1 act inactive, hERG protect -7, Kir21 inh 1.6, KCNQ1 inh inactive, KCNK9 block inactive and KCNK3 block inactive.
For O=C(NCC1CC1(Cl)Cl)Nc1ccc(Cl)c(Cl)c1 (centres undefined) the results were KCNQ1 act inactive, hERG protect -15, Kir21 inh 0.38, KCNQ1 inh inactive, KCNK9 block -8.4* and KCNK3 block inactive.
Screening O=C(O)c1ccc(N/N=C/c2ccc(OC(=O)c3cccc(Cl)c3)cc2)cc1 returned KCNQ1 act inactive, hERG protect -2, Kir21 inh 3.4, KCNQ1 inh inactive, KCNK9 block inactive and KCNK3 block inactive.
C=CC[C@@H]1C=C[C@H](O/N=C/[C@@H](NS(=O)(=O)c2ccc(C)cc2)[C@H](C)/C=C/CC(=O)OC)[C@@H](CO)O1 was read as KCNQ1 act inactive, hERG protect -5, Kir21 inh -0.09, KCNQ1 inh inactive and KCNK9 block inactive.
Screening COc1ccc(C(C)=O)cc1CSc1nncn1-c1ccccc1 returned KCNQ1 act inactive, hERG protect -8, Kir21 inh -1.1, KCNQ1 inh inactive, KCNK9 block inactive and KCNK3 block inactive.
For CCN1CCN(c2ccc(S(=O)(=O)N3CCCCC3)cc2NC(=O)C(C)Oc2ccc(F)cc2)CC1 (centres undefined) the results were KCNQ1 act inactive, hERG protect -5, Kir21 inh -5.2*, KCNQ1 inh inactive, KCNK9 block inactive and KCNK3 block inactive.
Screening Cc1cc(C(=O)CCl)c(C)n1-c1cccc([N+](=O)[O-])c1 returned KCNQ1 act 11*, hERG protect -10, Kir21 inh -1.2, KCNQ1 inh inactive, KCNK9 block inactive and KCNK3 block inactive.
`N=c1n(CCN2CCCCC2)c2ccccc2n1CC(O)c1ccc(Cl)c(Cl)c1` (centres undefined) gave KCNQ1 act inactive, hERG protect -21, Kir21 inh -8.6*, KCNQ1 inh inactive, KCNK9 block inactive and KCNK3 block inactive.
C=CCc1cc(OC)ccc1OCCOCCN1CCc2ccccc2C1 was read as KCNQ1 act inactive, hERG protect -15, Kir21 inh -12*, KCNQ1 inh inactive, KCNK9 block inactive and KCNK3 block inactive.
`COc1ccc(NC(=O)C(=O)NNC(=O)COc2ccc(OC)cc2)cc1` gave KCNQ1 act inactive, hERG protect 7.8*, Kir21 inh 0.74, KCNQ1 inh inactive, KCNK9 block inactive and KCNK3 block inactive.

Screens from PubChem.
